# Assay results as given in ChEMBL document CHEMBL4715736, “Identification of anticancer agents based on the thieno[2,3-b]pyridine and 1H-pyrazole molecular scaffolds” (2016).
# Tests used:
# Format in all cases: functional
# MOLT-4 = experiment: Growth inhibition of human MOLT-4 cells assessed as cell growth at 0.01 uM incubated for 48 hrs by sulforhodamine B assay relative to control; settings: read-out: Activity
# RPMI-8226 = experiment: Growth inhibition of human RPMI-8226 cells assessed as cell growth at 0.01 uM incubated for 48 hrs by sulforhodamine B assay relative to control; settings: read-out: Activity
# NCI-H226 = experiment: Growth inhibition of human NCI-H226 cells assessed as cell growth at 0.01 uM incubated for 48 hrs by sulforhodamine B assay relative to control; settings: read-out: Activity
# HCT-116 [1] = experiment: Growth inhibition of human HCT-116 cells assessed as cell growth at 0.01 uM incubated for 48 hrs by sulforhodamine B assay relative to control; settings: read-out: Activity
# SF-539 [2] = experiment: Growth inhibition of human SF-539 cells assessed as cell growth at 0.01 uM incubated for 48 hrs by sulforhodamine B assay relative to control; settings: read-out: Activity
# Malme-3M = experiment: Growth inhibition of human Malme-3M cells assessed as cell growth at 0.01 uM incubated for 48 hrs by sulforhodamine B assay relative to control; settings: read-out: Activity
# OVCAR-3 = experiment: Growth inhibition of human OVCAR-3 cells assessed as cell growth at 0.01 uM incubated for 48 hrs by sulforhodamine B assay relative to control; settings: read-out: Activity
# SK-OV-3 = experiment: Growth inhibition of human SK-OV-3 cells assessed as cell growth at 0.01 uM incubated for 48 hrs by sulforhodamine B assay relative to control; settings: read-out: Activity
# MDA-MB-231 = experiment: Growth inhibition of human MDA-MB-231 cells assessed as cell growth at 0.01 uM incubated for 48 hrs by sulforhodamine B assay relative to control; settings: read-out: Activity
# Hs-578T = experiment: Growth inhibition of human Hs-578T cells assessed as cell growth at 0.01 uM incubated for 48 hrs by sulforhodamine B assay relative to control; settings: read-out: Activity
# HCT-116 [3] = experiment: Growth inhibition of human HCT-116 cells assessed as cell growth at 0.1 uM incubated for 48 hrs by sulforhodamine B assay relative to control; settings: read-out: Activity
# U-251 = experiment: Growth inhibition of human U-251 cells assessed as cell growth at 0.1 uM incubated for 48 hrs by sulforhodamine B assay relative to control; settings: read-out: Activity
# SK-MEL-2 [4] = experiment: Growth inhibition of human SK-MEL-2 cells assessed as cell growth at 0.1 uM incubated for 48 hrs by sulforhodamine B assay relative to control; settings: read-out: Activity
# UACC-257 [5] = experiment: Growth inhibition of human UACC-257 cells assessed as cell growth at 0.1 uM incubated for 48 hrs by sulforhodamine B assay relative to control; settings: read-out: Activity
# CAKI-1 = experiment: Growth inhibition of human CAKI-1 cells assessed as cell growth at 0.1 uM incubated for 48 hrs by sulforhodamine B assay relative to control; settings: read-out: Activity
# Summary of the method: (§1)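 NCI Developmental Therapeutics Program NCI60 panel. Compounds that were active in the 10 µM one-dose screen went on to dose–response testing. Growth at each concentration is expressed relative to untreated control (100%). GI50 (concentration giving 50% of maximal inhibition of proliferation) and TGI (concentration giving total growth inhibition) were derived from the curves.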
# SN12C [6] = experiment: Growth inhibition of human SN12C cells assessed as cell growth at 0.1 uM incubated for 48 hrs by sulforhodamine B assay relative to control; settings: read-out: Activity
# CCRF-CEM [7] = experiment: Growth inhibition of human CCRF-CEM cells assessed as cell growth at 1 uM incubated for 48 hrs by sulforhodamine B assay relative to control; settings: read-out: Activity; summary of the method: as §1
# K562 = experiment: Growth inhibition of human K562 cells assessed as cell growth at 1 uM incubated for 48 hrs by sulforhodamine B assay relative to control; settings: read-out: Activity
# NCI-H23 = experiment: Growth inhibition of human NCI-H23 cells assessed as cell growth at 1 uM incubated for 48 hrs by sulforhodamine B assay relative to control; settings: read-out: Activity
# OVCAR-8 = experiment: Growth inhibition of human OVCAR-8 cells assessed as cell growth at 1 uM incubated for 48 hrs by sulforhodamine B assay relative to control; settings: read-out: Activity
# A498 = experiment: Growth inhibition of human A498 cells assessed as cell growth at 1 uM incubated for 48 hrs by sulforhodamine B assay relative to control; settings: read-out: Activity; summary of the method: as §1
# ACHN [8] = experiment: Growth inhibition of human ACHN cells assessed as cell growth at 1 uM incubated for 48 hrs by sulforhodamine B assay relative to control; settings: read-out: Activity
# CCRF-CEM [9] = experiment: Growth inhibition of human CCRF-CEM cells assessed as cell growth at 100 uM incubated for 48 hrs by sulforhodamine B assay relative to control; settings: read-out: Activity; summary of the method: as §1
# NCI-H322M = experiment: Growth inhibition of human NCI-H322M cells assessed as cell growth at 100 uM incubated for 48 hrs by sulforhodamine B assay relative to control; settings: read-out: Activity
# KM12 = experiment: Growth inhibition of human KM12 cells assessed as cell growth at 100 uM incubated for 48 hrs by sulforhodamine B assay relative to control; settings: read-out: Activity
# UACC-257 [10] = experiment: Growth inhibition of human UACC-257 cells assessed as cell growth at 100 uM incubated for 48 hrs by sulforhodamine B assay relative to control; settings: read-out: Activity
# SN12C [11] = experiment: Growth inhibition of human SN12C cells assessed as cell growth at 100 uM incubated for 48 hrs by sulforhodamine B assay relative to control; settings: read-out: Activity
# CCRF-CEM [12] = experiment: Growth inhibition of human CCRF-CEM cells incubated for 48 hrs by sulforhodamine B assay; summary of the method: as §1
# SF-539 [13] = experiment: Growth inhibition of human SF-539 cells incubated for 48 hrs by sulforhodamine B assay; settings: for CC50: read-out: LC50 (the source's name)
# Summary of the method: (§2)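 NCI DTP 60-line human tumour panel. Dose-response curves were run only for ligands active in the initial 10 µM screen. GI50 (concentration giving 50% of maximal inhibition of proliferation) and TGI (concentration giving total growth inhibition) were derived from these curves.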
# M14 = experiment: Growth inhibition of human M14 cells incubated for 48 hrs by sulforhodamine B assay
# Summary of the method: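 NCI60 panel at the NCI Developmental Therapeutics Program. Only compounds active in the 10 µM screen went to dose-response testing. GI50, the concentration giving 50% of maximal inhibition of proliferation, and TGI, the concentration giving total growth inhibition, were derived from the dose-response curves.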
# SK-MEL-2 [14] = experiment: Growth inhibition of human SK-MEL-2 cells incubated for 48 hrs by sulforhodamine B assay; summary of the method: as §2
# SK-MEL-28 = experiment: Growth inhibition of human SK-MEL-28 cells incubated for 48 hrs by sulforhodamine B assay; summary of the method: as §2
# OVCAR-5 = experiment: Growth inhibition of human OVCAR-5 cells incubated for 48 hrs by sulforhodamine B assay; settings: for CC50: read-out: LC50 (the source's name); summary of the method: as §2
# ACHN [15] = experiment: Growth inhibition of human ACHN cells incubated for 48 hrs by sulforhodamine B assay; settings: for CC50: read-out: LC50 (the source's name); summary of the method: as §1
# T47D = experiment: Growth inhibition of human T47D cells incubated for 48 hrs by sulforhodamine B assay; settings: for CC50: read-out: LC50 (the source's name); summary of the method: as §2
compound,measurement,setting,value
Cc1cc(C)c(NC(=O)c2sc3nc4c(cc3c2N)CN(Cc2ccccc2)CC4)c(C)c1,growth at 0.01 µM,MOLT-4,99%
same,growth at 0.01 µM,RPMI-8226,101%
same,growth at 0.01 µM,NCI-H226,92%
same,growth at 0.01 µM,HCT-116 [1],93%
same,growth at 0.01 µM,SF-539 [2],91%
same,growth at 0.01 µM,Malme-3M,106%
same,growth at 0.01 µM,OVCAR-3,104%
same,growth at 0.01 µM,SK-OV-3,92%
same,growth at 0.01 µM,MDA-MB-231,100%
same,growth at 0.01 µM,Hs-578T,84%
same,growth at 0.1 µM,HCT-116 [3],97%
same,growth at 0.1 µM,U-251,96%
same,growth at 0.1 µM,SK-MEL-2 [4],113%
same,growth at 0.1 µM,UACC-257 [5],93%
same,growth at 0.1 µM,CAKI-1,90%
same,growth at 0.1 µM,SN12C [6],101%
same,growth at 1 µM,CCRF-CEM [7],88%
same,growth at 1 µM,K562,47%
same,growth at 1 µM,NCI-H23,93%
same,growth at 1 µM,OVCAR-8,91%
same,growth at 1 µM,A498,58%
same,growth at 1 µM,ACHN [8],89%
same,growth at 100 µM,CCRF-CEM [9],-3%
same,growth at 100 µM,NCI-H322M,39%
same,growth at 100 µM,KM12,-9%
same,growth at 100 µM,UACC-257 [10],17%
same,growth at 100 µM,SN12C [11],12%
same,GI50,CCRF-CEM [12],3.16 µM
same,LC50,CCRF-CEM [12],> 100 µM
same,TGI,CCRF-CEM [12],59.7 µM
same,GI50,SF-539 [13],2.44 µM
same,TGI,SF-539 [13],7.79 µM
same,CC50,SF-539 [13],> 100 µM
same,GI50,M14,2.89 µM
same,LC50 (concentration killing 50% of cells),M14,> 100 µM
same,TGI,M14,31.5 µM
same,GI50,SK-MEL-2 [14],5.59 µM
same,LC50,SK-MEL-2 [14],> 100 µM
same,TGI,SK-MEL-2 [14],> 100 µM
same,GI50,SK-MEL-28,6.97 µM
same,LC50,SK-MEL-28,> 100 µM
same,TGI,SK-MEL-28,40.4 µM
same,GI50,OVCAR-5,12.5 µM
same,TGI,OVCAR-5,> 100 µM
same,CC50,OVCAR-5,> 100 µM
same,GI50,ACHN [15],6.31 µM
same,TGI,ACHN [15],> 100 µM
same,CC50,ACHN [15],> 100 µM
same,GI50,T47D,2.62 µM
same,TGI,T47D,> 100 µM
same,CC50,T47D,> 100 µM
Cc1cccc(NC(=O)c2sc3nc4c(cc3c2N)C(=O)CCC4)c1,growth at 0.01 µM,MOLT-4,97%
same,growth at 0.01 µM,RPMI-8226,99%
same,growth at 0.01 µM,NCI-H226,95%
same,growth at 0.01 µM,HCT-116 [1],93%
same,growth at 0.01 µM,SF-539 [2],90%
same,growth at 0.01 µM,Malme-3M,91%
same,growth at 0.01 µM,OVCAR-3,98%
same,growth at 0.01 µM,SK-OV-3,90%
same,growth at 0.01 µM,MDA-MB-231,99%
same,growth at 0.01 µM,Hs-578T,88%
same,growth at 0.1 µM,HCT-116 [3],68%
same,growth at 0.1 µM,U-251,74%
same,growth at 0.1 µM,SK-MEL-2 [4],70%
same,growth at 0.1 µM,UACC-257 [5],58%
same,growth at 0.1 µM,CAKI-1,73%
same,growth at 0.1 µM,SN12C [6],87%
same,growth at 1 µM,CCRF-CEM [7],31%
same,growth at 1 µM,K562,21%
same,growth at 1 µM,NCI-H23,35%
same,growth at 1 µM,OVCAR-8,47%
same,growth at 1 µM,A498,-11%
same,growth at 1 µM,ACHN [8],49%
same,growth at 100 µM,CCRF-CEM [9],-7%
same,growth at 100 µM,NCI-H322M,-22%
same,growth at 100 µM,KM12,-58%
same,growth at 100 µM,UACC-257 [10],-16%
same,growth at 100 µM,SN12C [11],-33%
same,LC50,CCRF-CEM [12],> 100 µM
same,TGI,CCRF-CEM [12],> 100 µM
same,GI50,SF-539 [13],0.167 µM
same,TGI,SF-539 [13],0.462 µM
same,CC50,SF-539 [13],≥ 100 µM
same,GI50,M14,0.165 µM
same,LC50 (concentration killing 50% of cells),M14,> 100 µM
same,TGI,M14,≥ 100 µM
same,GI50,SK-MEL-2 [14],0.254 µM
same,LC50,SK-MEL-2 [14],> 100 µM
same,TGI,SK-MEL-2 [14],> 100 µM
same,GI50,SK-MEL-28,0.0308 µM
same,LC50,SK-MEL-28,> 100 µM
same,TGI,SK-MEL-28,≥ 100 µM
same,TGI,OVCAR-5,≥ 100 µM
same,CC50,OVCAR-5,> 100 µM
same,GI50,ACHN [15],0.0224 µM
same,TGI,ACHN [15],≥ 100 µM
same,CC50,ACHN [15],> 100 µM
same,TGI,T47D,> 100 µM
same,CC50,T47D,> 100 µM
